# Measurements of several laboratories.
# Lines come from different studies, so protocols differ.
# Effect on: enzyme activity
# Action: inhibitor
# CDK2 with cyclin A: Cyclin-dependent kinase 2, with cyclin A (CDK2, Homo sapiens, UniProt P24941)
# CDK2: Cyclin-dependent kinase 2 (CDK2, Homo sapiens, UniProt P24941)
target,method,tested at,inhibition [%],SMILES
CDK2 with cyclin A,,0.1 µM,1,COc1cc(-c2cc(-c3ccc(N4CCNCC4)cc3)cnc2N)cc(OC)c1OC
CDK2 with cyclin A,,1 µM,< 10,CCCS(=O)(=O)Nc1ccc(F)c(C(=O)c2c[nH]c3ncc(-c4ccc(Cl)cc4)cc23)c1F
CDK2 with cyclin A,,1 µM,-14,COc1cc2ncnc(Nc3ccc(Oc4ccccc4)cc3C)c2cc1OC
CDK2,,10 µM,-0.24,CNc1cccc2cc(C(=O)Nc3ccc(C(=O)O)cc3)c(=O)[nH]c12
"Cyclin-dependent kinase 2, with cyclin E (CDK2, Homo sapiens, UniProt P24941)",,1 µM,-13,CN1CC(Oc2cnc(C#N)cc2-c2ccn3nc(NC(=O)C4CC4)cc3c2)C1
"Cyclin-dependent kinase 2, with cyclin O (CDK2, Homo sapiens, UniProt P24941)",,10 µM,3,O=C(CSc1nc2nccnc2c(=O)n1CCc1ccccc1)Nc1nccs1
CDK2,,1 µM,94.4,CN(c1ncccc1CNc1nc(Nc2ccc3c(c2)CC(=O)N3)ncc1C(F)(F)F)S(C)(=O)=O
CDK2 with cyclin A,FRET,10 µM,4,CN(C)C1CCN(CC#Cc2nn(C3CCCC3)c3nc(NCc4ccccc4)ncc23)C1 (stereo not drawn)
CDK2,radiometric,50 nM,12.6,Cn1cncc1C1=CN(c2ncnc3[nH]cnc23)CCS1
CDK2 with cyclin A,,1 µM,-13,C=CC(=O)Nc1cc(Nc2nccc(Nc3cc(Cl)c(F)cc3C(C)(C)O)n2)c(OC)cc1N1CC[C@@H](N(C)C)C1
"Cyclin-dependent kinase 2, with cyclin A2 (CDK2, Homo sapiens, UniProt P24941)",,0.1 µM,0.5,CC/C(=N\NC(=O)NCc1cccc(O)c1)c1ccc(O)c(C)c1O
CDK2,radiometric,50 nM,20.5,Cn1cnc(Br)c1C1=CN(c2ncnc3[nH]cnc23)CCS1
